# Compound activity deposited in PubChem by several laboratories.
# GalR3 antag: GalR3 antagonists in HEK293 cells, primary screen, cell-based, fluorescence readout; HEK293 GalR3-CNG cAMP membrane potential fluorescence; galR3 body fused to GalR1 C-terminus; inhibition, % at 3 µM; 0.44% of 360,000 active;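 active = inhibition above the screen-wide average plus 3 SD, cut at about 13% in these data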;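 also: forskolin and galanin both at EC90 stimulate the cells; cAMP rise reported by CNG channel membrane potential dye signal; 0% = forskolin plus galanin with DMSO and 100% = forskolin alone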
# NR2E3 ag-1: NR2E3 agonists in two-hybrid cells, primary screen, cell-based, luminescence, CHO-S, Gal4-NCOR/VP16-NR2E3. luciferase. inhibition of corepressor binding, % at 3.98 µM. 0.35% of 360,000 active. Photoreceptor-specific nuclear receptor (Homo sapiens), Q9Y5X4;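 active = inhibition above the mean of all tested compounds plus 3 SD, cut at about 70% in these data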;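 also: 0% = DMSO with NR2E3 transfected cells and 100% = cells lacking NR2E3 construct; higher means lower luciferase signal from less NR2E3 corepressor binding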
# Target sequence (Q9Y5X4 whole entry, looked up, the tested form may be a part): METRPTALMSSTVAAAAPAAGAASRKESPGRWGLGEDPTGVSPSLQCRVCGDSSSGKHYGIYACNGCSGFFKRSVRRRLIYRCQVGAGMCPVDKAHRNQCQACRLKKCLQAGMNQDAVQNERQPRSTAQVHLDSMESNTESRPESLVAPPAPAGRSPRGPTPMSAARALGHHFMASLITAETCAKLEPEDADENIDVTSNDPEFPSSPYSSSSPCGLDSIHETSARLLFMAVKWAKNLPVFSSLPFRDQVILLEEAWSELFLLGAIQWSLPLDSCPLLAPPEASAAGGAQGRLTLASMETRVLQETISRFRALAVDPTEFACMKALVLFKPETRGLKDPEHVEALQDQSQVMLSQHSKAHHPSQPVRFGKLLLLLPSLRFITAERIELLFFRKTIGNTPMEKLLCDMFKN
# NadD block: inhibitors of S. aureus NadD, primary screen, biochemical, colorimetric, uHTS; purified NadD enzyme, colorimetric absorbance read-out; 0.78% of 360,000 active; inhibition, % at 20 µM; Nicotinate-nucleotide adenylyltransferase NadD (Staphylococcus aureus N315); in the data active = inhibition above about 26%
# NR2E3 ag-2: inhibitors of NR2E3-RetCOR corepressor binding, primary screen, NR2E3 agonist project, biochemical, TR-FRET, GST-NR2E3, biotin-RetCOR. 1536-well. 0.12% of 320,000 active. Photoreceptor-specific nuclear receptor (Homo sapiens), Q9Y5X4. inhibition of corepressor binding, % at 4.78 µM. AID 2300, 2010;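 active = percent inhibition above the cutoff of mean plus 3 SD of all tested compounds, set per screening campaign, cut at about 20% in these data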;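 also: 0% = DMSO wells and 100% = biotin wells as full block of FRET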
#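 Material: NR2E3–RetCOR corepressor complex | Quantity: 1.35 nM GST-tagged NR2E3 final | Schedule: 5 h at 4 °C | Replication: Singlicate compound wells | Reagent: RetCOR corepressor, biotinylated, 7 nM | Controls: Biotin wells as high control, 0.6% DMSO wells as low control | Signal: TR-FRET, Eu(K)-anti-GST donor, streptavidin-D2 acceptor, ex 340, em 617/671 nm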
# MsrA inhibitor: bovine MsrA enzyme inhibitors, primary screen, biochemical, absorbance, HTS | Methionine sulfoxide reductase A (Bos taurus) | purified bovine MsrA, absorbance read-out | inhibition, % at 15.5 µM | 0.75% of 360,000 active | AID 651718, 2012; in the data active = inhibition above about 4.5%;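 also: 0% = vehicle wells with enzyme and 100% = reference inhibitor wells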
# MsrA act: bovine MsrA enzyme activators, primary screen, biochemical, absorbance, HTS; 0.3% of 360,000 active; activation, % at 10.6 µM; Methionine sulfoxide reductase A (Bos taurus); purified bovine MsrA, absorbance read-out; in the data active = activation above about 7.5%;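 also: 0% = vehicle and 100% = reference activator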
# NR2E3 ag conf: NR2E3 agonist confirmation in cells, cell-based, luminescence, CHO-S two-hybrid; shares compounds with NR2E3 ag-1; CHO-S mammalian two-hybrid NR2E3-NCOR, luciferase luminescence; inhibition, % at 3.98 µM; 51% of 2,300 active; AID 624378, 2012;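 active = average inhibition above a cutoff equal to the mean inhibition of all tested compounds plus one SD, cut at about 70% in these data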;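 also: 0% = DMSO in NR2E3 cells and 100% = DMSO in cells lacking NR2E3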
# VP16 counter: GAL4-VP16 reporter modulators, confirmation, counter-screen for NR2E3 agonist project, cell-based, luminescence, CHO-S, high throughput | shares compounds with NR2E3 ag-1 | CHO-S GAL4-VP16 luciferase reporter | inhibition, % at 3.98 µM | 29% of 2,300 active | AID 624379, 2012;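 active = mean inhibition above a cutoff equal to the average over all tested compounds plus one standard deviation, cut at about 70% in these data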;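 also: luciferase from a UAS reporter driven by GAL4-VP16 transactivation; 0% = DMSO with VP16-transfected cells and 100% = DMSO with cells lacking VP16; higher means less reporter light so more repression of VP16 activity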
# The depositor's hits bear a star; nt = not tested or not shown. Most compounds without a hit are left out; they make up all but 2.5% or so of the library.
SMILES,GalR3 antag,NR2E3 ag-1,NadD block,NR2E3 ag-2,MsrA inhibitor,MsrA act,NR2E3 ag conf,VP16 counter
Cc1cc(C(=O)Nc2cccc3ccccc23)oc1C,-2,-50,-3,nt,0,-2,nt,nt
Cc1cccc(-n2ncc3c2CCCC3NC(=O)Cc2c(C)noc2C)c1C (stereo unspecified),0,60,-3,0,1,-5,54,57
O=C(CN1C(=O)S/C(=C/c2cccs2)C1=O)N1CCCC1,-1,-58,6,-4,3,-5,nt,nt
O=C(Nc1ccccc1)c1cc(C2COCCN2C(=O)c2cccs2)on1 (stereo unspecified),-10,-20,-10,nt,1,-4,nt,nt
Cc1nc2ccc(NS(=O)(=O)c3ccc(F)cc3F)cc2s1,-7,16,5,0,0,-5,nt,nt
COc1ccc(C(=O)Nc2nnc(Cc3cccs3)s2)cc1OC,0,63,1,12,-1,-10,62,23
N#CCCc1cccc(CCC#N)c1,-4,-9,-2,4,0,-6,nt,nt
Cc1cc(C(=O)CSc2nnc3ccccn23)c(C)n1-c1ccccc1,8,62,7,-1,1,-3,98*,-74
Cc1cc(C(=O)Nc2ccc(Cl)cc2)c(C)n1-c1ccccc1,-3,88*,0,1,0,-2,82*,55
O=C(NC(=S)N(Cc1ccccc1)Cc1ccccc1)c1ccccc1F,-5,65,1,3,1,-10,21,21
O=C1C(=O)N(c2nccs2)C(c2ccccc2F)/C1=C(\O)c1ccc2c(c1)OCCO2 (stereo unspecified),2,93*,4,12,2,-5,92*,64
OCCN1CCN(CC(O)COc2ccc(C34CC5CC(CC(C5)C3)C4)cc2)CC1 (stereo unspecified),-8,17,-3,5,-3,2,nt,nt
O=C(Nc1ccccc1)c1ccccc1NS(=O)(=O)c1ccc(Cl)s1,-4,102*,-10,1,3,1,99*,86*
Cc1oc2cc(O)ccc2c(=O)c1N1C(=O)c2ccccc2C1=O,5,11,-9,-1,3,-5,nt,nt
Cc1csc(NC(=O)Cc2nn(C)c(=O)c3ccccc23)n1,-3,68,3,2,1,-6,65,54
O=C(Nc1cccc(O)c1)c1ccc(Br)c(S(=O)(=O)N2CCCCC2)c1,-5,-1,-8,3,0,-3,nt,nt
O=C(NC1CCCC1)C1CC(=O)N(c2ccc(F)c(Cl)c2)C1 (stereo unspecified),-8,-12,-5,-1,0,-2,nt,nt
COc1ccc2oc(C(=O)Nc3nc4ccccc4[nH]3)c(C)c2c1,-5,-140,0,0,1,-3,nt,nt
O=C(Nc1ccc([N+](=O)[O-])cc1)Nc1ccc(OC(F)F)c(Cl)c1,-7,98*,-7,6,1,5,99*,94*
COc1ccccc1CNc1nc(NCc2ccccc2)nc2ccsc12,-6,62,10,nt,-1,-9,52,49
C[C@H]1CCC/C=C/[C@@H]2C[C@H](O)C[C@H]2[C@H](O)[C@H](S(=O)c2ccc(O)cc2)CC(=O)O1 (stereo partly specified),-4,78*,2,nt,0,-1,91*,47
Cc1nc([N+](=O)[O-])cn1-c1nc2ccccn2c1[N+](=O)[O-],-10,-2,-6,-4,4,-10,nt,nt
